Data set [1] in a line: Singlet oxygen sensitization quantum yield. Format: physicochemical. As to conditions: PF6 salts; for ΦΔ singlet oxygen quantum yield: air-saturated MeCN, excitation wavelength in brackets; for 1O2 quantum yield ΦΔ: MeCN. In a few lines: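 ΦΔ was measured from ¹O₂ emission near 1276 nm, relative to [Ru(bpy)₃](PF₆)₂ (ΦΔ = 0.56 in aerated MeCN). Samples were 5–20 μM PF₆⁻ salts in air-bubbled, CaH₂-distilled MeCN. Excitation was at the longest wavelength maximising 1268 nm emission. Absorbance and refractive index corrections were applied, in triplicate.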

Data set [2] relates to SK-MEL-28 cells. Nature of the data set: NIR 733 nm photocytotoxicity, normoxia. The format is cell-based, human. As to conditions: read-out: EC50 with 733 nm light, 100 J cm^–2, 5 mW cm^–2. The gist of the method: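 Normoxic SK-MEL-28 monolayers in 384-well plates were illuminated with a 733 nm laser through a frontal diffuser (5 mW cm⁻², 100 J cm⁻²), with sham-treated dark controls. Viability was read by resazurin and EC50 was taken from the dose–response curve.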

Data set [3] deals with SK-MEL-28 cells. Nature of the data set: Sulforhodamine B. The format is cell-based, human. The following applies: SRB, hypoxia, across light treatments.
Data set [4] has as its system SK-MEL-28 human skin melanoma cells. Kind of data set: Resazurin. Format: cell-based. (In general: Alamar Blue is a resazurin reagent that responds to reducing activity.)
Data set [5] deals with SK-MEL-28 cells. Kind of data set: Os-4T interassay repeats, resazurin, hypoxia. Format: cell-based, human. In a few lines:
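Hypoxic (1% O₂) SK-MEL-28 phototoxicity was read by resazurin across repeats under three light conditions. Repeat 0 was run in 96-well plates; repeats 1–5 were run within a month in 384-well plates. Plate maps, pipette tips and seed stock (repeats 4–5) were varied, and overhead lights were off in repeat 5. Cells were at passages 10–15, with three replicates per repeat.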

Data set [6] deals with B16-F10 murine melanotic melanoma cells. Nature of the data set: External validation. The format is cell-based. In a few lines:
(§1)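 SK-MEL-28 and B16-F10 cells (B16-F10 grown in DMEM) in log phase were seeded and dosed with 1 nM–300 μM test compound diluted in DPBS (<1.2% v/v DMSO). Plates were irradiated 15–22 h after dosing with broadband projector visible light or a red 630 nm LED panel (33–40 mW cm⁻², 100 J cm⁻²). Resazurin was read at 48 h (530/620 nm). PI was dark EC50/light EC50.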

In data set [7] the test system is female C57BL/6J mice. Nature of the data set: Maximum tolerated dose in mice. The format is in vivo. The following applies: ip doses above 100 mg kg^–1 (100, 125, 200); behaviour resolved after 2 h.
The test system of data set [8] is SK-MEL-28 cells. Kind of data set: Os-4T interassay repeats, resazurin, normoxia. The format is cell-based, human.
Data set [9] concerns SK-MEL-28 human amelanotic melanoma cells. Nature of the data set: External validation. Format: cell-based. As to conditions: SK-MEL-28, external validation. In a few lines:
as §1

In data set [10] the test system is SK-MEL-28 cells. Kind of data set: Resazurin. Format: cell-based, human. The gist of the method:
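SK-MEL-28 cells were equilibrated at 1% O₂ for 2–3 h before dosing and kept hypoxic for at least 16 h. During illumination plates were sealed with qPCR films (about 20 °C, ≤1.5 h). Light was cool white (400–700 nm), green (523 nm) or red (633 nm) at 20 mW cm⁻² to 100 J cm⁻². Cells recovered in normoxia before the resazurin read. PI was dark EC50/light EC50.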

Data set [11] deals with SK-MEL-28 cells. Nature of the data set: NIR 753 nm photocytotoxicity on Modulight ML8500. Format: cell-based, human. The following applies: 10 μM, 300 mW cm^–2, 200*2 (≥400) J cm^–2, resazurin. The gist of the method: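 SK-MEL-28 wells were illuminated one by one with a 753 nm laser at a constant 300 mW cm⁻² over 0–400 J cm⁻², at 37 °C and 5% CO₂. Viability was read by resazurin relative to dark wells, in triplicate.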

Data set [12] is described as follows: Solubility in high ionic strength solvents. Format: physicochemical. As to conditions: DPBS, media.
For data set [13] the following is noted: aerated MeCN; cited from earlier work.
The mark [14] stands for this setting: read-out: EC50 ± SEM Dark, normoxia 18.5–21% O2, no light.
Where [15] appears, read: read-out: visible EC50, normoxia, visible light 100 J cm^–2.

The values below come from article PMC7953430 (Chemical Science, 2020).

Several values for one entry are separate records, joined by “and”; a condition that tells them apart may be missing. Identical values can stand only once. Like-named read-outs stand apart in the source and are kept apart here.

Regarding [Os(phen)2(IP)]^2+ [Os-0T], in data set [1], the “ΦΔ singlet oxygen quantum yield” value is 0.43 [473].

Usually EC50 stands for the concentration that produces a half-maximal response. With [Os(phen)2(IP-4T)]^2+ [Os-4T], the EC50 in [2] is 803 nM; in data set [4] (read-out: EC50 with green light, normoxia, green 523 nm, 100 J cm^–2), 1 nM; in data set [4] (read-out: EC50 with red light, normoxia, red 633 nm, 100 J cm^–2), 10 nM; in data set [4] (setting [14]) it was 65100 nM; in data set [4] (setting [15]), 0.018 nM; in [6] (read-out: visible EC50, B16-F10, external validation), 15 nM. Further, the EC50 in [8] (read-out: EC50 range over repeats, green, normoxia) was 1.16 to 25.4 nM; in data set [8] (read-out: EC50 range over repeats, red, normoxia), 10 to 46.2 nM; in [8] (read-out: EC50 range over repeats, visible, normoxia), 0.0178 to 8.91 nM; in [8] (read-out: average dark EC50 across repeats, either oxygen condition (normoxia and hypoxia), <7% variation), 62800 nM; in data set [8] (read-out: average normoxic EC50, green, normoxia, repeats) it was 11.7 nM; in data set [8] (read-out: average normoxic EC50, red, normoxia, repeats), 30.8 nM. Also, the EC50 in data set [8] (read-out: average normoxic EC50, visible, normoxia, repeats) was 1.62 nM; in data set [9] (read-out: red EC50), 9.44 nM; in [9] (read-out: visible EC50), 2.91 nM; in data set [10] (read-out: light EC50 values in hypoxia, hypoxia 1% O2, across visible, green, red light) it was 651 to 835 nM. In addition, in [3], the “total growth inhibition (TGI), light-treated samples” value was 140 to 170 nM. The “PI range across repeats and three light conditions” value in [5] (hypoxia 1% O2) is 32 to 167. In addition, the “average hypoxic PI across the three light conditions” value in data set [5] (hypoxia 1% O2, repeat 3 excluded) is recorded as 90. Also, the “PI Visible” value was > 20 000 and > 10^4 in data set [6] (B16-F10, dark EC50/visible EC50); over 90 in [10] (hypoxia 1% O2, dark EC50/visible EC50). In data set [1], the “1O2 quantum yield ΦΔ” value is on record as 95%. The “ΦΔ singlet oxygen quantum yield” value in data set [1] was 0.95 [525]. In data set [7], the observed clinical toxicity result is “mild toxicity”. For the same molecule, the “PI Green” value in data set [10] (hypoxia 1% O2, dark EC50/green EC50) is 91 and > 90. For the same molecule, the “reduction of relative cell viability compared to dark” value in data set [11] is recorded as 14%.

On to [Os(phen)2(IP-3T)]^2+ [Os-3T], for which the “PI Green” value in data set [4] (normoxia, dark EC50/green 523 nm EC50) is on record as 103. Moreover, the “PI Visible (phototherapeutic index)” value in [4] (normoxia, dark EC50/visible EC50) was found to be 369. For the same molecule, in data set [4] (setting [15]), the EC50 was 153 nM. In data set [1], the “1O2 quantum yield ΦΔ” value came out at 51% and the “ΦΔ singlet oxygen quantum yield” value was 0.51 [525].

Turning to [Os(phen)2(IP-1T)]^2+ [Os-1T], the “ΦΔ singlet oxygen quantum yield” value in [1] is 0.42 [473].

Consider `[Cl-].[Cl-].[Os+2].c1cnc2c(c1)ccc1cccnc12.c1cnc2c(c1)ccc1cccnc12.c1cnc2c(c1)ccc1cccnc12` [[Os(phen)3]Cl2, reference compound], for which the “PI regardless of wavelength” value in data set [4] (normoxia, visible, green or red) is on record as 2–4. Moreover, the EC50 in data set [4] (setting [14]) was 158000 nM. For the same molecule, the “solubility in high ionic strength solvents” value in [12] was over 300 µM.

As to [Os(phen)2(IP-2T)]^2+ [Os-2T], the EC50 in data set [4] (setting [14]) worked out at 35700 nM. Further, in data set [1], the “ΦΔ singlet oxygen quantum yield” value is 0.49 [472].

Turning to `F[P-](F)(F)(F)(F)F.F[P-](F)(F)(F)(F)F.[Ru+2].c1ccc(-c2ccccn2)nc1.c1ccc(-c2ccccn2)nc1.c1ccc(-c2ccccn2)nc1` [[Ru(bpy)3](PF6)2], the “ΦΔ singlet oxygen quantum yield (standard)” value in [13] is 0.56.
